Consider 1 compound from ChEMBL document CHEMBL1944602, “Synthesis and biological characterisation of sirtuin inhibitors based on the tenovins” (Bioorg Med Chem, 2012).

Calls of active or inactive are those of the source. No cut-off for these calls is given here.

For data set [1], the target named is T1, NAD-dependent protein deacetylase sirtuin-1 (Homo sapiens) (UniProt Q96EB6).
T1 sequence (whole entry): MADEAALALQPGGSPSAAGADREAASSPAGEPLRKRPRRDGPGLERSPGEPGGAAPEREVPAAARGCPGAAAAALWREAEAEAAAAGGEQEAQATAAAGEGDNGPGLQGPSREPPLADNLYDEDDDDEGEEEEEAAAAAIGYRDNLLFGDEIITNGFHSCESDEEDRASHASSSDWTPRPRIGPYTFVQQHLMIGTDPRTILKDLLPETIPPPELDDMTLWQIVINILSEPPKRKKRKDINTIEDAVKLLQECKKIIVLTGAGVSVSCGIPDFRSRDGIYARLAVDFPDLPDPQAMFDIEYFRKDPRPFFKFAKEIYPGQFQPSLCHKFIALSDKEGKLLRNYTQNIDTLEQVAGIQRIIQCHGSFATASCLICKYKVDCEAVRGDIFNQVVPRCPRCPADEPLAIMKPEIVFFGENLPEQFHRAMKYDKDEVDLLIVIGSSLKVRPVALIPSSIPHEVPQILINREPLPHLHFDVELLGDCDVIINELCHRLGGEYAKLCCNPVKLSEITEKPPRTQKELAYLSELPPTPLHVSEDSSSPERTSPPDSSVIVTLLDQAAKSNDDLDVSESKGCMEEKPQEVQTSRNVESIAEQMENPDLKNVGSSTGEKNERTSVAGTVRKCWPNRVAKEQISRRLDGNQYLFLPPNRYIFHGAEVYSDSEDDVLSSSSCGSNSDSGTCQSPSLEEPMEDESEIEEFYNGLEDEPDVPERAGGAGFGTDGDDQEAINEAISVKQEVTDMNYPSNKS
Description: Inhibition of SirT1 in human ARN8 cells assessed as p53 activation at 10 uM by beta-galactosidase reporter gene assay. The format is cell-based. The method, boiled down:
(§1)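 p53-dependent transcription measured with a beta-galactosidase reporter in ARN8 cells, run in triplicate. Read-out is the ratio of signal in treated cells to DMSO-control cells, given to 2 significant figures; a positive or negative activity call is also recorded.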
In general terms: A reporter such as luciferase makes a cellular process visible.

Data set [2] concerns the target T1, NAD-dependent protein deacetylase sirtuin-1 (Homo sapiens). Kind of data set: Inhibition of SirT1 in human ARN8 cells assessed as p53 activation at 5 uM by beta-galactosidase reporter gene assay. The format is cell-based. The method, boiled down: as §1
Data set [3] addresses T2, NAD-dependent protein deacetylase sirtuin-2 (Homo sapiens, UniProt Q8IXJ6).
T2 sequence (Q8IXJ6 whole entry): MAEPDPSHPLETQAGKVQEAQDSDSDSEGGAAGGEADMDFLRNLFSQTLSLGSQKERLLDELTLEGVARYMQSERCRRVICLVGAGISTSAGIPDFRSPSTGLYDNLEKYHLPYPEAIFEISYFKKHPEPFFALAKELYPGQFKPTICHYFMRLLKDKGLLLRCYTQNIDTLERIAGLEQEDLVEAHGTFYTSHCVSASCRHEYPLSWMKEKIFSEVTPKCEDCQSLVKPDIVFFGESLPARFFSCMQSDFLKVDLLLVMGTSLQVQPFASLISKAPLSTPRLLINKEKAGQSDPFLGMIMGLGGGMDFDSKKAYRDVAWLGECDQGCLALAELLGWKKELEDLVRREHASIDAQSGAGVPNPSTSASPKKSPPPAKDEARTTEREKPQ
Description: Inhibition of recombinant human SitT2 by Fluor de Lys fluorescence assay.

Data set [4] addresses T3, NAD-dependent protein deacetylase sirtuin-1 (Homo sapiens, UniProt Q96EB6).
T3 sequence (Q96EB6 whole entry): T1 sequence (whole entry)
Description: Inhibition of recombinant human SitT1 by Fluor de Lys fluorescence assay.

In data set [5] the target is T1, NAD-dependent protein deacetylase sirtuin-1 (Homo sapiens). Description: Inhibition of SirT1 in human ARN8 cells assessed as p53 activation at 5 uM by beta-galactosidase reporter gene assay relative to control. In kind it is cell-based. Put shortly: as §1
Data set [6] has the same target. Description: Inhibition of recombinant human SitT1 at 60 uM by Fluor de Lys fluorescence assay. The method, boiled down: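 Human recombinant SirT1 deacetylation measured with the Fluor de Lys fluorescence kit at a fixed 60 µM inhibitor. Tested on two separate occasions; percent inhibition reported as a mean weighted to the standard error.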
Data set [7] has the same target. Description: Inhibition of SirT1 in human ARN8 cells assessed as p53 activation at 20 uM by beta-galactosidase reporter gene assay relative to control. The format is cell-based. The method, boiled down: as §1
The target is the same in data set [8]. Kind of data set: Inhibition of SirT1 in human ARN8 cells assessed as p53 activation at 10 uM by beta-galactosidase reporter gene assay relative to control. In kind it is cell-based. The method, boiled down: as §1
The nature of data set [9]: Cytotoxicity against human H1299 cells at 20 uM. In kind it is cell-based. The note with it: nci-h1299, 20 µM.
Data set [10] in a line: Cytotoxicity against human ARN8 cells at 20 uM. In kind it is cell-based. The note with it: arn8, 20 µM.
Data set [11] can be described thus: Cytotoxicity against human H1299 cells at 30 uM. In kind it is cell-based. The note with it: nci-h1299, 30 µM.

Take `CCCCc1ccc(C(=O)NC(=S)Nc2ccc(NC(=O)CCCCN(C)C)cc2)cc1.Cl`: the inhibition entry in data set [1] and in data set [2] was “inactive” each time. Moreover, the IC50 in [3] is 8.6 µM; in data set [4], 46.3 µM. Also, the fold change (FC) in data set [5] turned out to be 0.91; in data set [7], 0.28; in data set [8] it was 0.93. In addition, the inhibition in [6] was 56.3%. The Activity result in [9], in [10] and in data set [11] was “Toxic” in each case.

As usually defined, the inhibition is the drop in the measured response relative to a control, in per cent. Usually IC50 stands for the concentration that gives 50% inhibition.
